Assay results as given in the RNAGym collection of RNA variant scans (doi:10.1002/anie.201605470).

B1: Osa-1-4 twister ribozyme (parent)
chain: CCGCCUAACACUGCCAAUGCCGGUCCCAAGCCCGGAUAAAAGUGGAGGGGGCGG

Variants of: B1
Assay: self-cleavage, relative activity (ratio to wild type); higher = more cleavage; co-transcriptional
Procedure, shortened: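 A DNA template encoding a 54-nucleotide twister ribozyme from Oryza sativa was made so that each of the 48 positions downstream of the cleavage site carried 97 % wild-type base and 1 % of each other base. Transcription in vitro ran for 2 h at 37 °C, during which the ribozyme could cleave itself. Reverse transcription used a template-switching oligonucleotide, and the products were PCR-amplified and deep-sequenced. Each read was scored as cleaved or uncleaved by whether upstream sequence was present, and relative activity is the fraction cleaved normalised to wild type.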

Variant	self-cleavage
CCGCCUAACACGGCCAAUGCCGGUCCCAAGCCCGGAUAAAAGUGGUGGGGGCGG [A46U U12G]	0.07
CCGCCUAACACUGCCAAAGCCGGUCCCAAGCCCGGAUAAAAGUGGUGGGGGCGG [A46U U18A]	0.05
CCGCCUAACACUGCCAACGCCGGUCCCAAGCCCGGAUAAAAGUGGUGGGGGCGG [A46U U18C]	0.08
CCGCCUAACACUGCCAAGGCCGGUCCCAAGCCCGGAUAAAAGUGGUGGGGGCGG [A46U U18G]	0.09
CCGCCUAACACUGCCAAUGCCGGACCCAAGCCCGGAUAAAAGUGGUGGGGGCGG [A46U U24A]	0.04
CCGCCUAACACUGCCAAUGCCGGCCCCAAGCCCGGAUAAAAGUGGUGGGGGCGG [A46U U24C]	0.05
CCGCCUAACACUGCCAAUGCCGGGCCCAAGCCCGGAUAAAAGUGGUGGGGGCGG [A46U U24G]	0.01
CCGCCUAACACUGCCAAUGCCGGUCCCAAGCCCGGAAAAAAGUGGUGGGGGCGG [A46U U37A]	0.05
CCGCCUAACACUGCCAAUGCCGGUCCCAAGCCCGGACAAAAGUGGUGGGGGCGG [A46U U37C]	0.09
CCGCCUAACACUGCCAAUGCCGGUCCCAAGCCCGGAGAAAAGUGGUGGGGGCGG [A46U U37G]	0.11
CCGCCUAACACUGCCAAUGCCGGUCCCAAGCCCGGAUAAAAGAGGUGGGGGCGG [A46U U43A]	0.08
CCGCCUAACACUGCCAAUGCCGGUCCCAAGCCCGGAUAAAAGCGGUGGGGGCGG [A46U U43C]	0.06
CCGCCUAACACUGCCAAUGCCGGUCCCAAGCCCGGAUAAAAGGGGUGGGGGCGG [A46U U43G]	0.07
CCGCCUAACACUGCCAAUGCCGGUCCCAAGCCCGGAUAAAAGUGGAAGGGGCGG [G47A]	0.51
CCGCCUAACACUGCCAAUGCCGGUCCCAAGCCCGGAUAAAAGUGGAAAGGGCGG [G47A G48A]	0.08
CCGCCUAACACUGCCAAUGCCGGUCCCAAGCCCGGAUAAAAGUGGAACGGGCGG [G47A G48C]	0.04
CCGCCUAACACUGCCAAUGCCGGUCCCAAGCCCGGAUAAAAGUGGAAUGGGCGG [G47A G48U]	0.04
CCGCCUAACACUGCCAAUGCCGGUCCCAAGCCCGGAUAAAAGUGGAAGAGGCGG [G47A G49A]	0.05
CCGCCUAACACUGCCAAUGCCGGUCCCAAGCCCGGAUAAAAGUGGAAGCGGCGG [G47A G49C]	0.04
CCGCCUAACACUGCCAAUGCCGGUCCCAAGCCCGGAUAAAAGUGGAAGUGGCGG [G47A G49U]	0.04
CCGCCUAACACUGCCAAUGCCGGUCCCAAGCCCGGAUAAAAGUGGAAGGAGCGG [G47A G50A]	0.36
CCGCCUAACACUGCCAAUGCCGGUCCCAAGCCCGGAUAAAAGUGGAAGGCGCGG [G47A G50C]	0.07
CCGCCUAACACUGCCAAUGCCGGUCCCAAGCCCGGAUAAAAGUGGAAGGUGCGG [G47A G50U]	0.09
CCGCCUAACACUGCCAAUGCCGGUCCCAAGCCCGGAUAAAAGUGGAAGGGACGG [G47A G51A]	0.12
CCGCCUAACACUGCCAAUGCCGGUCCCAAGCCCGGAUAAAAGUGGAAGGGCCGG [G47A G51C]	0.05

Variant	self-cleavage
CCGCCUAACACUGCCAAUGCCGGUCCCAAGCCCGGAUAAAAGUGGAAGGGUCGG [G47A G51U]	0.09
CCGCCUAACACUGCCAAUGCCGGUCCCAAGCCCGGAUAAAAGUGGAAGGGGCAG [G47A G53A]	0.13
CCGCCUAACACUGCCAAUGCCGGUCCCAAGCCCGGAUAAAAGUGGAAGGGGCCG [G47A G53C]	0.06
CCGCCUAACACUGCCAAUGCCGGUCCCAAGCCCGGAUAAAAGUGGAAGGGGCUG [G47A G53U]	0.08
CCGCCUAACACUGCCAAUGCCGGUCCCAAGCCCGGAUAAAAGUGGAAGGGGCGA [G47A G54A]	0.18
CCGCCUAACACUGCCAAUGCCGGUCCCAAGCCCGGAUAAAAGUGGAAGGGGCGC [G47A G54C]	0.15
CCGCCUAACACUGCCAAUGCCGGUCCCAAGCCCGGAUAAAAGUGGAAGGGGCGU [G47A G54U]	0.34
CCGCCUAACACAGCCAAUGCCGGUCCCAAGCCCGGAUAAAAGUGGAAGGGGCGG [G47A U12A]	0.08
CCGCCUAACACCGCCAAUGCCGGUCCCAAGCCCGGAUAAAAGUGGAAGGGGCGG [G47A U12C]	0.07
CCGCCUAACACGGCCAAUGCCGGUCCCAAGCCCGGAUAAAAGUGGAAGGGGCGG [G47A U12G]	0.06
CCGCCUAACACUGCCAAAGCCGGUCCCAAGCCCGGAUAAAAGUGGAAGGGGCGG [G47A U18A]	0.33
CCGCCUAACACUGCCAACGCCGGUCCCAAGCCCGGAUAAAAGUGGAAGGGGCGG [G47A U18C]	0.22
CCGCCUAACACUGCCAAGGCCGGUCCCAAGCCCGGAUAAAAGUGGAAGGGGCGG [G47A U18G]	0.56
CCGCCUAACACUGCCAAUGCCGGACCCAAGCCCGGAUAAAAGUGGAAGGGGCGG [G47A U24A]	0.04
CCGCCUAACACUGCCAAUGCCGGCCCCAAGCCCGGAUAAAAGUGGAAGGGGCGG [G47A U24C]	0.04
CCGCCUAACACUGCCAAUGCCGGGCCCAAGCCCGGAUAAAAGUGGAAGGGGCGG [G47A U24G]	0.02
CCGCCUAACACUGCCAAUGCCGGUCCCAAGCCCGGAAAAAAGUGGAAGGGGCGG [G47A U37A]	0.28
CCGCCUAACACUGCCAAUGCCGGUCCCAAGCCCGGACAAAAGUGGAAGGGGCGG [G47A U37C]	0.44
CCGCCUAACACUGCCAAUGCCGGUCCCAAGCCCGGAGAAAAGUGGAAGGGGCGG [G47A U37G]	0.62
CCGCCUAACACUGCCAAUGCCGGUCCCAAGCCCGGAUAAAAGAGGAAGGGGCGG [G47A U43A]	0.11
CCGCCUAACACUGCCAAUGCCGGUCCCAAGCCCGGAUAAAAGCGGAAGGGGCGG [G47A U43C]	0.09
CCGCCUAACACUGCCAAUGCCGGUCCCAAGCCCGGAUAAAAGGGGAAGGGGCGG [G47A U43G]	0.1
CCGCCUAACACUGCCAAUGCCGGUCCCAAGCCCGGAUAAAAGUGGACGGGGCGG [G47C]	0.17
CCGCCUAACACUGCCAAUGCCGGUCCCAAGCCCGGAUAAAAGUGGACAGGGCGG [G47C G48A]	0.04
CCGCCUAACACUGCCAAUGCCGGUCCCAAGCCCGGAUAAAAGUGGACCGGGCGG [G47C G48C]	0.05

Variant	self-cleavage
CCGCCUAACACUGCCAAUGCCGGUCCCAAGCCCGGAUAAAAGUGGACUGGGCGG [G47C G48U]	0.03
CCGCCUAACACUGCCAAUGCCGGUCCCAAGCCCGGAUAAAAGUGGACGAGGCGG [G47C G49A]	0.05
CCGCCUAACACUGCCAAUGCCGGUCCCAAGCCCGGAUAAAAGUGGACGCGGCGG [G47C G49C]	0.06
CCGCCUAACACUGCCAAUGCCGGUCCCAAGCCCGGAUAAAAGUGGACGUGGCGG [G47C G49U]	0.03
CCGCCUAACACUGCCAAUGCCGGUCCCAAGCCCGGAUAAAAGUGGACGGAGCGG [G47C G50A]	0.13
CCGCCUAACACUGCCAAUGCCGGUCCCAAGCCCGGAUAAAAGUGGACGGCGCGG [G47C G50C]	0.08
CCGCCUAACACUGCCAAUGCCGGUCCCAAGCCCGGAUAAAAGUGGACGGUGCGG [G47C G50U]	0.07
CCGCCUAACACUGCCAAUGCCGGUCCCAAGCCCGGAUAAAAGUGGACGGGACGG [G47C G51A]	0.09
CCGCCUAACACUGCCAAUGCCGGUCCCAAGCCCGGAUAAAAGUGGACGGGCCGG [G47C G51C]	0.05
CCGCCUAACACUGCCAAUGCCGGUCCCAAGCCCGGAUAAAAGUGGACGGGUCGG [G47C G51U]	0.05
CCGCCUAACACUGCCAAUGCCGGUCCCAAGCCCGGAUAAAAGUGGACGGGGCAG [G47C G53A]	0.1
CCGCCUAACACUGCCAAUGCCGGUCCCAAGCCCGGAUAAAAGUGGACGGGGCCG [G47C G53C]	0.06
CCGCCUAACACUGCCAAUGCCGGUCCCAAGCCCGGAUAAAAGUGGACGGGGCUG [G47C G53U]	0.08
CCGCCUAACACUGCCAAUGCCGGUCCCAAGCCCGGAUAAAAGUGGACGGGGCGA [G47C G54A]	0.14
CCGCCUAACACUGCCAAUGCCGGUCCCAAGCCCGGAUAAAAGUGGACGGGGCGC [G47C G54C]	0.13
CCGCCUAACACUGCCAAUGCCGGUCCCAAGCCCGGAUAAAAGUGGACGGGGCGU [G47C G54U]	0.24
CCGCCUAACACAGCCAAUGCCGGUCCCAAGCCCGGAUAAAAGUGGACGGGGCGG [G47C U12A]	0.06
CCGCCUAACACCGCCAAUGCCGGUCCCAAGCCCGGAUAAAAGUGGACGGGGCGG [G47C U12C]	0.05
CCGCCUAACACGGCCAAUGCCGGUCCCAAGCCCGGAUAAAAGUGGACGGGGCGG [G47C U12G]	0.06
CCGCCUAACACUGCCAAAGCCGGUCCCAAGCCCGGAUAAAAGUGGACGGGGCGG [G47C U18A]	0.12
CCGCCUAACACUGCCAACGCCGGUCCCAAGCCCGGAUAAAAGUGGACGGGGCGG [G47C U18C]	0.1
CCGCCUAACACUGCCAAGGCCGGUCCCAAGCCCGGAUAAAAGUGGACGGGGCGG [G47C U18G]	0.24
CCGCCUAACACUGCCAAUGCCGGACCCAAGCCCGGAUAAAAGUGGACGGGGCGG [G47C U24A]	0.03
CCGCCUAACACUGCCAAUGCCGGCCCCAAGCCCGGAUAAAAGUGGACGGGGCGG [G47C U24C]	0.04
CCGCCUAACACUGCCAAUGCCGGGCCCAAGCCCGGAUAAAAGUGGACGGGGCGG [G47C U24G]	0.01

Variant	self-cleavage
CCGCCUAACACUGCCAAUGCCGGUCCCAAGCCCGGAAAAAAGUGGACGGGGCGG [G47C U37A]	0.09
CCGCCUAACACUGCCAAUGCCGGUCCCAAGCCCGGACAAAAGUGGACGGGGCGG [G47C U37C]	0.15
CCGCCUAACACUGCCAAUGCCGGUCCCAAGCCCGGAGAAAAGUGGACGGGGCGG [G47C U37G]	0.21
CCGCCUAACACUGCCAAUGCCGGUCCCAAGCCCGGAUAAAAGAGGACGGGGCGG [G47C U43A]	0.1
CCGCCUAACACUGCCAAUGCCGGUCCCAAGCCCGGAUAAAAGCGGACGGGGCGG [G47C U43C]	0.08
CCGCCUAACACUGCCAAUGCCGGUCCCAAGCCCGGAUAAAAGGGGACGGGGCGG [G47C U43G]	0.07
CCGCCUAACACUGCCAAUGCCGGUCCCAAGCCCGGAUAAAAGUGGAUGGGGCGG [G47U]	0.42
CCGCCUAACACUGCCAAUGCCGGUCCCAAGCCCGGAUAAAAGUGGAUAGGGCGG [G47U G48A]	0.04
CCGCCUAACACUGCCAAUGCCGGUCCCAAGCCCGGAUAAAAGUGGAUCGGGCGG [G47U G48C]	0.05
CCGCCUAACACUGCCAAUGCCGGUCCCAAGCCCGGAUAAAAGUGGAUUGGGCGG [G47U G48U]	0.05
CCGCCUAACACUGCCAAUGCCGGUCCCAAGCCCGGAUAAAAGUGGAUGAGGCGG [G47U G49A]	0.05
CCGCCUAACACUGCCAAUGCCGGUCCCAAGCCCGGAUAAAAGUGGAUGCGGCGG [G47U G49C]	0.04
CCGCCUAACACUGCCAAUGCCGGUCCCAAGCCCGGAUAAAAGUGGAUGUGGCGG [G47U G49U]	0.05
CCGCCUAACACUGCCAAUGCCGGUCCCAAGCCCGGAUAAAAGUGGAUGGAGCGG [G47U G50A]	0.19
CCGCCUAACACUGCCAAUGCCGGUCCCAAGCCCGGAUAAAAGUGGAUGGCGCGG [G47U G50C]	0.07
CCGCCUAACACUGCCAAUGCCGGUCCCAAGCCCGGAUAAAAGUGGAUGGUGCGG [G47U G50U]	0.1
CCGCCUAACACUGCCAAUGCCGGUCCCAAGCCCGGAUAAAAGUGGAUGGGACGG [G47U G51A]	0.09
CCGCCUAACACUGCCAAUGCCGGUCCCAAGCCCGGAUAAAAGUGGAUGGGCCGG [G47U G51C]	0.05
CCGCCUAACACUGCCAAUGCCGGUCCCAAGCCCGGAUAAAAGUGGAUGGGUCGG [G47U G51U]	0.08
CCGCCUAACACUGCCAAUGCCGGUCCCAAGCCCGGAUAAAAGUGGAUGGGGCAG [G47U G53A]	0.18
CCGCCUAACACUGCCAAUGCCGGUCCCAAGCCCGGAUAAAAGUGGAUGGGGCCG [G47U G53C]	0.06
CCGCCUAACACUGCCAAUGCCGGUCCCAAGCCCGGAUAAAAGUGGAUGGGGCUG [G47U G53U]	0.1
